For data set [1], the target named is Voltage-gated inwardly rectifying potassium channel KCNH2 (Homo sapiens, UniProt Q12809). The experiment in a line: Binding affinity to human ERG.
Data set [2] addresses Histone deacetylase 1 (Homo sapiens, UniProt Q13547). It counts as cell-based, HEK293F.
In data set [3] the test system is HCT-116. The experiment in a line: cells. It is filed as functional, Homo sapiens. The note with it: Homo sapiens, HCT-116, 72 h.
Data set [4] is described as follows: Solubility of the compound. It is filed as physicochemical. A digest of the protocol:
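Solubility determined on the bis-HCl salt, reported in mg/mL.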

Molecules are shown by their SMILES.

Sequence of Histone deacetylase 1 (Q13547 whole entry): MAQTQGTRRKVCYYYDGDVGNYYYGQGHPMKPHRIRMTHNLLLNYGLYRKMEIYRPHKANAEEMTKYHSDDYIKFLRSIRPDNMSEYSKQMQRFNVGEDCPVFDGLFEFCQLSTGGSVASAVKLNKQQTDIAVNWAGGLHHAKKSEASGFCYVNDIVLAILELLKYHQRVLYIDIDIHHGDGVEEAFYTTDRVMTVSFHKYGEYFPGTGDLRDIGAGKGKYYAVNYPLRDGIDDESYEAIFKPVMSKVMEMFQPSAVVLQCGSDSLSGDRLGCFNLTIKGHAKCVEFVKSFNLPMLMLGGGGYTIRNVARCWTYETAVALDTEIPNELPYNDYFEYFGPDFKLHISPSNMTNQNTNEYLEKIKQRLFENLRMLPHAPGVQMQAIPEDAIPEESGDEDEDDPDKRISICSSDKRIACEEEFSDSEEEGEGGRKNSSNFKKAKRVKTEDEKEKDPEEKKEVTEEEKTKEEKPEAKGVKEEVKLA
Sequence of Voltage-gated inwardly rectifying potassium channel KCNH2 (Q12809 whole entry): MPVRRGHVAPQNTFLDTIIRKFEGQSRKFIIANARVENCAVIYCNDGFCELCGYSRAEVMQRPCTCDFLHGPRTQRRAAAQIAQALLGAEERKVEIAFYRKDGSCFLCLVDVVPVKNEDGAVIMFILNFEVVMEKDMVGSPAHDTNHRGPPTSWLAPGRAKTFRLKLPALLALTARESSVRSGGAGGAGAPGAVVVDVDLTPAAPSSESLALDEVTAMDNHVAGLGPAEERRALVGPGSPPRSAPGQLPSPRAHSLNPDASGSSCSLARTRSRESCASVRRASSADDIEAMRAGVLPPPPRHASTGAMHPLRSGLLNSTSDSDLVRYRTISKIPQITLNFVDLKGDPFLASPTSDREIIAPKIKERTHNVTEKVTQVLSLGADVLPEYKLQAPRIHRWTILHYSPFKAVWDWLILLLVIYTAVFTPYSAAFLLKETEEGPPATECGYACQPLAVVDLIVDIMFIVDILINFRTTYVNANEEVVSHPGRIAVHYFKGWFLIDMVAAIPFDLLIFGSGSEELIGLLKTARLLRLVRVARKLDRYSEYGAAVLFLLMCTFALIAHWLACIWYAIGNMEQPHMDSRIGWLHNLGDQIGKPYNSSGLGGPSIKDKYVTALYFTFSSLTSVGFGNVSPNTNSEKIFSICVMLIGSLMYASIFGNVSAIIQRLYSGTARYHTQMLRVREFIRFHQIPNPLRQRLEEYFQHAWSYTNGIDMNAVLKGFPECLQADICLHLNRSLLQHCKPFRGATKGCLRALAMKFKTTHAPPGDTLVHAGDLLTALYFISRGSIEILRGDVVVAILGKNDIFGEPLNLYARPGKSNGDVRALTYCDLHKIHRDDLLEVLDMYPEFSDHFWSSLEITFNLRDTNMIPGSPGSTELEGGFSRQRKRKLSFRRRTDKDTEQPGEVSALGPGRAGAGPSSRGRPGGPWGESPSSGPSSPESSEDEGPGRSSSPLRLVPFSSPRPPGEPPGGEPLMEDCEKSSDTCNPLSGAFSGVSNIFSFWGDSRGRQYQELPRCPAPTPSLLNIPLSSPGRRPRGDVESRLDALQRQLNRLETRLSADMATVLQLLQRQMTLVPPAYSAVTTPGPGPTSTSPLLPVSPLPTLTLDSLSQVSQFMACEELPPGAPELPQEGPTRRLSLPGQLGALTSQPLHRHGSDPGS

`Nc1ccccc1NC(=O)c1ccc(N2CCC3(CC2)CNC(=O)O3)nc1` displayed a Ki in data set [1] above 10000 nM. The compound further registered an IC50 in data set [2] of 580 nM. In addition, growth in data set [3] was halved (GI50) at 5080 nM.
Compound `Cc1csc(-c2ccc(N)c(NC(=O)c3ccc(N4CCC5(CC4)CNC(=O)O5)nc3)c2)c1` showed an inhibitory constant (Ki) in data set [1] of 2000 nM. In addition, in data set [2], the IC50 amounted to 14 nM. In data set [3], the GI50 is 890 nM.
As to `Nc1ccc(-c2ccc(F)cc2)cc1NC(=O)c1ccc(N2CCC3(CC2)CNC(=O)O3)nc1`, the affinity in data set [1] corresponds to a Ki of 620 nM. In data set [2], it took 20 nM to reach half-maximal inhibition (IC50). Moreover, the GI50 in data set [3] is 710 nM.
`Cl.Nc1ccc(-c2cccs2)cc1NC(=O)c1ccc(N2CCC3(CC2)CNC(=O)O3)nc1` showed a solubility in data set [4] of 1300 µg/mL.
In data set [1], `Cn1cnc(-c2ccc(N)c(NC(=O)c3ccc(N4CCC5(CC4)CNC(=O)O5)nc3)c2)c1` gave a Ki above 10000 nM. Further, in data set [2], the concentration for half-maximal inhibition (IC50) is 51 nM. Further, it took 4650 nM to inhibit growth in data set [3] by half (GI50).
The matching figures for `Cn1cc(-c2ccc(N)c(NC(=O)c3ccc(N4CCC5(CC4)CNC(=O)O5)nc3)c2)cn1`: above 10000 nM, 18 nM and 2120 nM.
Compound `Nc1ccc(-c2ccsc2)cc1NC(=O)c1ccc(N2CCC3(CC2)CNC(=O)O3)nc1` came in with a Ki in data set [1] above 30000 nM. The compound further yielded an IC50 in data set [2] of 11 nM. This compound had a GI50 in data set [3] of 270 nM.
`Nc1ccc(-c2ccccc2)cc1NC(=O)c1ccc(N2CCC3(CC2)CNC(=O)O3)nc1` registered a Ki in data set [1] of 3400 nM. In data set [2], the IC50 was 17 nM. Moreover, in data set [3], halving of growth (GI50) required 490 nM.

As a reminder, the Ki is a dissociation constant, usually derived from enzyme kinetics or from competition with a known ligand. A word on the IC50: it is the midpoint of a concentration-inhibition curve. The low end stands for higher potency, the high end for lower potency. As usually defined, the GI50 is the concentration giving 50% growth inhibition. Read a high GI50 as less potent growth inhibition. One may read the solubility as the dissolved amount per volume that the medium holds. Low readings indicate little dissolved substance, high ones much dissolved substance.

The values above are taken from ChEMBL document CHEMBL3286368, “Delayed and Prolonged Histone Hyperacetylation with a Selective HDAC1/HDAC2 Inhibitor” (ACS Med Chem Lett, 2014).
